Laboratory results published in ChEMBL document CHEMBL4334441, “Exploitation of Antibiotic Resistance as a Novel Drug Target: Development of a β-Lactamase-Activated Antibacterial Prodrug” (J Med Chem, 2019).
Values after ≈ are worked out from the molar mass of the structure shown. Active and inactive are the calls of the source. The calls are words filed in the database; no cut-off is given here.

Assays:
Escherichia coli [1] = test: Growth inhibition of ciprofloxacin-susceptible Escherichia coli CFT073 harboring pSU18 incubated for 18 hrs by broth microdilution method; format: organism-based; conditions: in vivo
How it was run: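 MIC determination in E. coli CFT073, either wild type or carrying pSU18 (empty pEMP, or encoding CTX-M, NDM-1 or KPC). Dose–response growth curves were run, and each point is the mean ± SEM of n = 3. The MIC is the minimal concentration that inhibits bacterial growth.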

[2] = Selectivity ratio of MIC for ciprofloxacin-susceptible Escherichia coli CFT073 harboring pSU18 to MIC for ciprofloxacin-susceptible Escherichia coli DH5[alpha]; format: ADME
Escherichia coli [3] = test: Growth inhibition of ciprofloxacin-susceptible Escherichia coli DH5[alpha] incubated for 18 hrs by broth microdilution method; format: organism-based; conditions: in vivo
How it was run: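 MIC determination against E. coli DH5α, either lacking β-lactamase or expressing the ESBL TEM-116. The MIC is the minimal concentration that inhibits bacterial growth.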

[4] = Prodrug activation in Escherichia coli CFT073 harboring CTX-M-1 assessed as bacterial CTX-M-1-mediated compound hydrolysis incubated for 1 hr by 1H-NMR analysis; conditions: bacteria
How it was run: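 Whole-cell hydrolysis used E. coli CFT073 carrying pSU18 encoding CTX-M-1. The read-out was percentage of compound hydrolysed after 60 min.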

Escherichia coli [5] = test: Growth inhibition of Escherichia coli DH5[alpha] expressing ESBL TEM-116 incubated for 18 hrs by broth microdilution method; format: functional
Escherichia coli [6] = test: Growth inhibition of Escherichia coli CFT073 harboring pSU18 and CTX-M-1 incubated for 18 hrs by broth microdilution method; conditions: CFT073, 18 h
Enterococcus faecalis [7] = test: Effect on growth of Enterococcus faecalis ATCC 29212 incubated for 18 hrs by broth microdilution method; format: organism-based; conditions: in vivo
[8] = molecular target: DNA gyrase (Escherichia coli) (UniProt P0AES6+P0AES4); conditions: 1 uM
Enterococcus faecalis [9] = test: Effect on growth of Enterococcus faecalis GW01 incubated for 18 hrs by broth microdilution method; format: organism-based; conditions: in vivo
[10] = Prodrug activation in Escherichia coli DH5[alpha] expressing beta-lactamase CTX-M-1 assessed as bacterial CTX-M-1-mediated compound hydrolysis at 100 uM incubated for 60 mins by 1H-NMR spectra analysis; conditions: bacteria
[11] = Prodrug activation in Escherichia coli DH5[alpha] expressing TEM-116 assessed as bacterial TEM-116 mediated compound hydrolysis at 50 uM incubated for 60 mins by 1H-NMR spectra analysis; conditions: bacteria
[12] = Drug metabolism in CTX-M-1-deficient Escherichia coli DH5[alpha] assessed as compound hydrolysis at 100 uM incubated for 60 mins by 1H-NMR spectra analysis; format: ADME; conditions: CTX-M-1-deficient Escherichia coli DH5alpha cells, read-out: Drug metabolism
[13] = Drug metabolism in TEM-116-deficient Escherichia coli DH5[alpha] assessed as compound hydrolysis at 100 uM incubated for 90 mins by 1H-NMR spectra analysis; format: ADME; conditions: TEM-116-deficient Escherichia coli DH5alpha cells, read-out: Drug degradation
[14] = Prodrug activation in Escherichia coli DH5[alpha] expressing TEM-116 assessed as bacterial TEM-116 mediated compound hydrolysis at 100 uM incubated for 90 mins by 1H-NMR spectra analysis; conditions: bacteria, 1.5 h

Compound	MIC (Escherichia coli [1])	Selectivity ratio [2]	MIC (Escherichia coli [3]) [µM]	Drug metabolism [4] [%]	MIC (Escherichia coli [5]) [µM]	MIC (Escherichia coli [6]) [µM]	Activity (Enterococcus faecalis [7])	inhibition [8]	Activity (Enterococcus faecalis [9])	Drug metabolism [10] [%]	Drug metabolism [11] [%]	metabolised at 1 h, 100 µM [12] [%]	metabolised at 1.5 h, 100 µM [13] [%]	Drug metabolism [14] [%]
CC(=O)OCC1=C(C(=O)O)N2C(=O)[C@@H](NC(=O)Cc3ccc(F)cc3)[C@H]2SC1	100 µM (≈ 40.8 µg/mL)	<= 2	100 (≈ 40.8 µg/mL)	18	200 (≈ 81.7 µg/mL)	> 400	–	–	–	–	–	–	–	–
CCCC(=O)N[C@@H]1C(=O)N2C(C(=O)O)=C(COC(C)=O)CS[C@H]12	200 µM (≈ 68.5 µg/mL)	<= 2	100 (≈ 34.2 µg/mL)	25	400 (≈ 137 µg/mL)	> 400	–	–	–	–	–	–	–	–
CCCCCC(=O)N[C@@H]1C(=O)N2C(C(=O)O)=C(COC(C)=O)CS[C@H]12	100 µM (≈ 37 µg/mL)	<= 2	200 (≈ 74.1 µg/mL)	7	> 800	> 400	–	–	–	–	–	–	–	–
CC(=O)OCC1=C(C(=O)O)N2C(=O)[C@@H](NC(=O)[C@H](C)c3ccccc3)[C@H]2SC1	> 400 µM	<= 2	400 (≈ 162 µg/mL)	–	> 800	> 400	–	–	–	–	–	–	–	–
CC(=O)OCC1=C(C(=O)O)N2C(=O)[C@@H](NC(=O)c3ccco3)[C@H]2SC1	> 400 µM	<= 2	> 400	64	> 400	> 400	–	–	–	–	–	–	–	–
CC(=O)OCC1=C(C(=O)O)N2C(=O)[C@@H](NC(=O)Cc3ccc(C)cc3)[C@H]2SC1	100 µM (≈ 40.4 µg/mL)	<= 2	100 (≈ 40.4 µg/mL)	7	400 (≈ 162 µg/mL)	> 400	–	–	–	–	–	–	–	–
CC(=O)OCC1=C(C(=O)O)N2C(=O)[C@@H](NC(=O)C3CCCCC3)[C@H]2SC1	–	–	> 400	–	> 400	–	–	–	–	–	–	–	–	–
CC(=O)OCC1=C(C(=O)O)N2C(=O)[C@@H](NC(=O)Cc3ccc(Br)cc3)[C@H]2SC1	100 µM (≈ 46.9 µg/mL)	<= 2	200 (≈ 93.9 µg/mL)	9	800 (≈ 375 µg/mL)	> 400	–	–	–	–	–	–	–	–
CC(=O)OCC1=C(C(=O)O)N2C(=O)[C@@H](NC(=O)Cc3cccc(C)c3)[C@H]2SC1	200 µM (≈ 80.9 µg/mL)	<= 2	200 (≈ 80.9 µg/mL)	16	400 (≈ 162 µg/mL)	> 400	–	–	–	–	–	–	–	–
O=C(O)c1cn(C2CC2)c2cc(N3CCNCC3)c(F)cc2c1=O [CIPROFLOXACIN]	–	–	–	–	–	–	Toxic	Active	Toxic	–	–	–	–	–
CC(=O)OCC1=C(C(=O)O)N2C(=O)[C@@H](NC(=O)Cc3cccs3)[C@H]2SC1 [CEPHALOTHIN]	25 µM (≈ 9.91 µg/mL)	<= 2	12.5 (≈ 4.96 µg/mL)	68	100 (≈ 39.6 µg/mL)	> 400	–	–	–	100	61	0	–	–
CC(=O)OCC1=C(C(=O)O)N2C(=O)[C@@H](NC(=O)Cc3ccsc3)[C@H]2SC1	50 µM (≈ 19.8 µg/mL)	<= 2	50 (≈ 19.8 µg/mL)	32	200 (≈ 79.3 µg/mL)	> 400	–	–	–	–	–	–	–	–
CC(=O)OCC1=C(C(=O)O)N2C(=O)[C@@H](NC(=O)Cc3ccc(Cl)cc3)[C@H]2SC1	100 µM (≈ 42.5 µg/mL)	<= 2	100 (≈ 42.5 µg/mL)	14	400 (≈ 170 µg/mL)	> 400	–	–	–	–	–	–	–	–
CC(=O)OCC1=C(C(=O)O)N2C(=O)[C@@H](NC(=O)c3ccccc3)[C@H]2SC1	> 400 µM	<= 2	> 400	26	> 400	> 400	–	–	–	–	–	–	–	–
CC(=O)OCC1=C(C(=O)O)N2C(=O)[C@@H](NC(=O)Cc3cccc(Oc4ccccc4)c3)[C@H]2SC1	>= 400 uM	<= 2	> 800	–	> 800	> 400	–	–	–	–	–	–	–	–
CC(=O)OCC1=C(C(=O)O)N2C(=O)[C@@H](NC(=O)Cc3ccc(-c4ccccc4)cc3)[C@H]2SC1	> 400 µM	<= 2	> 800	4	> 800	> 400	–	–	–	100	–	0	14	69
CC(=O)N[C@@H]1C(=O)N2C(C(=O)O)=C(COC(C)=O)CS[C@H]12	400 µM (≈ 126 µg/mL)	<= 2	200 (≈ 62.9 µg/mL)	67	–	> 400	–	–	–	–	–	–	–	–
COc1ccc(C(=O)N[C@@H]2C(=O)N3C(C(=O)O)=C(COC(C)=O)CS[C@H]23)cc1	> 400 µM	<= 2	> 800	3	> 800	> 400	–	–	–	–	–	–	–	–
CC(=O)OCC1=C(C(=O)O)N2C(=O)[C@@H](NC(=O)Cc3ccccc3)[C@H]2SC1 [CEFALORAM]	50 µM (≈ 19.5 µg/mL)	<= 2	50 (≈ 19.5 µg/mL)	17	100 (≈ 39 µg/mL)	> 400	–	–	–	–	–	–	–	–
CC(=O)OCC1=C(C(=O)O)N2C(=O)[C@@H](NC(=O)Cc3cc(Br)cs3)[C@H]2SC1	50 µM (≈ 23.8 µg/mL)	<= 2	50 (≈ 23.8 µg/mL)	–	200 (≈ 95.1 µg/mL)	> 400	–	–	–	–	–	–	–	–
CC(=O)OCC1=C(C(=O)O)N2C(=O)[C@@H](NC(=O)c3ccc([N+](=O)[O-])cc3)[C@H]2SC1	–	–	> 400	–	> 400	–	–	–	–	–	–	–	–	–
CC(=O)OCC1=C(C(=O)O)N2C(=O)[C@@H](NC(=O)Cc3ccc(Oc4ccccc4)cc3)[C@H]2SC1	> 400 µM	<= 2	> 800	4	> 800	> 400	–	–	–	94	–	0	13	54
CC(=O)OCC1=C(C(=O)O)N2C(=O)[C@@H](NC(=O)c3ccc(C)cc3)[C@H]2SC1	> 400 µM	<= 2	> 400	3	> 400	> 400	–	–	–	–	–	–	–	–
